Test results from ChEMBL document CHEMBL1148762, “Lysosome and HER3 (ErbB3) selective anticancer agent kahalalide F: semisynthetic modifications and antifungal lead-exploration studies” (J Med Chem, 2007).
Converted amounts (≈) assume the structure as drawn. The source made the active and inactive calls. The rule behind the calls is not given here.

How the values were obtained:
Fusarium oxysporum [1] = assay: Antimicrobial activity against Fusarium oxysporum at 30 uM after 72 hrs by microtiter assay; assay type: functional
Method in brief: (§1)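 96-well microdilution broth assay with conidia (3 × 10^5 conidia/mL, harvested from 7-day PDA cultures and filtered) against F. oxysporum, F. proliferatum and F. solani at 0.3, 3 and 30 µM. Plates were held at 24 ± 1 °C under a 12 h photoperiod. Growth was read at 620 nm at 24, 48 and 72 h and reported as percent inhibition from mean absorbance with standard error.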

PC-3 = assay: Cytotoxicity against human PC3 cells; assay type: functional
Method in brief: (§2)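 NCI Developmental Therapeutics Program cell panel. GI50 is the concentration that reduces growth of treated cells to half that of untreated controls. TGI is the concentration that completely halts growth.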

Fusarium proliferatum [2] = assay: Antimicrobial activity against Fusarium proliferatum at 0.3 uM after 72 hrs by microtiter assay; assay type: functional; method in brief: as §1
Fusarium oxysporum [3] = assay: Antimicrobial activity against Fusarium oxysporum at 0.3 uM after 48 hrs by microtiter assay; assay type: functional; method in brief: as §1
DU-145 = assay: Cytotoxicity against human DU145 cells; assay type: functional; method in brief: as §2
HCC 2998 = assay: Cytotoxicity against human HCC2998 cells; assay type: functional; method in brief: as §2
Fusarium proliferatum [4] = assay: Antimicrobial activity against Fusarium proliferatum at 0.3 uM after 48 hrs by microtiter assay; assay type: functional; method in brief: as §1
Aspergillus fumigatus = assay: Antimicrobial activity against Aspergillus fumigatus ATCC 90906; assay type: functional, organism-based
Fusarium solani [5] = assay: Antimicrobial activity against Fusarium solani at 3 uM after 72 hrs by microtiter assay; assay type: functional; method in brief: as §1
SNB-75 = assay: Cytotoxicity against human SNB75 cells; assay type: functional; method in brief: as §2
Leishmania donovani = assay: Antiparasitic activity against Leishmania donovani; assay type: functional, organism-based
NCI-H322M = assay: Cytotoxicity against human NCI-H322M cells; assay type: functional; method in brief: as §2
Fusarium solani [6] = assay: Antimicrobial activity against Fusarium solani at 30 uM after 72 hrs by microtiter assay; assay type: functional; method in brief: as §1
Hs-578T = assay: Cytotoxicity against human HS578T cells; assay type: functional; method in brief: as §2
[7] = system: Mycobacterium tuberculosis; assay: Antibacterial activity against Mycobacterium tuberculosis H37Rv by micro plate alamar blue assay; assay type: functional
Fusarium oxysporum [8] = assay: Antimicrobial activity against Fusarium oxysporum at 3 uM after 72 hrs by microtiter assay; assay type: functional; method in brief: as §1
Fusarium proliferatum [9] = assay: Antimicrobial activity against Fusarium proliferatum at 30 uM after 72 hrs by microtiter assay; assay type: functional; method in brief: as §1
A549 = assay: Cytotoxicity against human A549 cells; assay type: functional; method in brief: as §2
Cryptococcus neoformans = assay: Antimicrobial activity against Cryptococcus neoformans ATCC 90113; assay type: functional, organism-based
Fusarium proliferatum [10] = assay: Antimicrobial activity against Fusarium proliferatum at 3 uM after 48 hrs by microtiter assay; assay type: functional; method in brief: as §1
HT-29 = assay: Cytotoxicity against human HT29 cells; assay type: functional; method in brief: as §2
Fusarium solani [11] = assay: Antimicrobial activity against Fusarium solani at 0.3 uM after 72 hrs by microtiter assay; assay type: functional; method in brief: as §1
T47D = assay: Cytotoxicity against human T47D cells; assay type: functional; method in brief: as §2
RPMI-8226 = assay: Cytotoxicity against human RPMI8226 cells; assay type: functional; method in brief: as §2
Fusarium oxysporum [12] = assay: Antimicrobial activity against Fusarium oxysporum at 0.3 uM after 72 hrs by microtiter assay; assay type: functional; method in brief: as §1
HCT-15 = assay: Cytotoxicity against human HCT15 cells; assay type: functional; method in brief: as §2
Fusarium oxysporum [13] = assay: Antimicrobial activity against Fusarium oxysporum at 30 uM after 48 hrs by microtiter assay; assay type: functional; method in brief: as §1
[14] = system: Mycobacterium tuberculosis; assay: Antibacterial activity against Mycobacterium tuberculosis H37Rv at 16 ug/mL by micro plate alamar blue assay; assay type: functional
Method in brief: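 M. tuberculosis H37Rv ATCC 27294 grown in BACTEC 12B medium; microplate Alamar blue assay (MABA). Primary screen at a single concentration of 16 µg/mL, read as percent inhibition.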

Fusarium oxysporum [15] = assay: Antimicrobial activity against Fusarium oxysporum at 3 uM after 48 hrs by microtiter assay; assay type: functional; method in brief: as §1
Fusarium solani [16] = assay: Antimicrobial activity against Fusarium solani at 30 uM after 48 hrs by microtiter assay; assay type: functional; method in brief: as §1
UACC-257 = assay: Cytotoxicity against human UACC257 cells; assay type: functional; method in brief: as §2
Fusarium proliferatum [17] = assay: Antimicrobial activity against Fusarium proliferatum at 3 uM after 72 hrs by microtiter assay; assay type: functional; method in brief: as §1
Candida albicans = assay: Antimicrobial activity against Candida albicans ATCC 90028; assay type: functional, organism-based
[18] = system: Mycobacterium intracellulare; assay: Antimicrobial activity against Mycobacterium intracellular ATCC 23068; assay type: functional, organism-based
ACHN = assay: Cytotoxicity against human ACHN cells; assay type: functional; method in brief: as §2
SK-OV-3 = assay: Cytotoxicity against human SK-OV3 cells; assay type: functional; method in brief: as §2
Fusarium solani [19] = assay: Antimicrobial activity against Fusarium solani at 3 uM after 48 hrs by microtiter assay; assay type: functional; method in brief: as §1
Fusarium proliferatum [20] = assay: Antimicrobial activity against Fusarium proliferatum at 30 uM after 48 hrs by microtiter assay; assay type: functional; method in brief: as §1
COLO 205 = assay: Cytotoxicity against human COLO205 cells; assay type: functional; method in brief: as §2
KM12 = assay: Cytotoxicity against human KM12 cells; assay type: functional; method in brief: as §2
Fusarium solani [21] = assay: Antimicrobial activity against Fusarium solani at 0.3 uM after 48 hrs by microtiter assay; assay type: functional; method in brief: as §1
Fusarium oxysporum [22] = assay: Fungistatic activity against Fusarium oxysporum at 30 uM after 72 hrs by microtiter plate assay; assay type: functional, organism-based
Method in brief: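 Conidia come from 7-day potato dextrose agar cultures, filtered and set photometrically (625 nm) to 3 × 10^5 conidia/mL. They are exposed to compound at 30 µM in 96-well microdilution broth at 24 ± 1 °C under a 12 h photoperiod. After 72 h, 20 µL per well is subcultured on drug-free potato dextrose agar at 28 °C for 3 days. No regrowth is scored fungicidal; regrowth is scored fungistatic.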

Fusarium solani [23] = assay: Fungicidal activity against Fusarium solani at 30 uM after 72 hrs by microtiter assay; assay type: functional, organism-based
Method in brief: (§3)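 After 72 h of microtiter broth exposure at 30 µM, 20 µL from each well was plated onto compound-free potato dextrose agar and incubated 3 days at 28 °C. No regrowth was scored fungicidal; regrowth was scored fungistatic.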

Fusarium proliferatum [24] = assay: Fungicidal activity against Fusarium proliferatum at 30 uM after 72 hrs by microtiter plate assay; assay type: functional, organism-based; method in brief: as §3

## C/C=C1\NC(=O)[C@H](Cc2ccccc2)NC(=O)[C@@H](C(C)C)NC(=O)[C@@H]([C@@H](C)CC)NC(=O)[C@H](NC(=O)[C@H](NC(=O)[C@H](CCCNCc2cccs2)NC(=O)[C@H]2CCCN2C(=O)[C@H](NC(=O)[C@@H](NC(=O)[C@@H](NC(=O)[C@H](NC(=O)CCCC(C)C)C(C)C)[C@@H](C)O)C(C)C)C(C)C)[C@@H](C)CC)[C@@H](C)OC(=O)[C@H](C(C)C)NC1=O
Fusarium oxysporum [1]
  inhibition at 30 µM: 99.2%
PC-3
  GI50: 0.228 µM
  TGI: 0.665 µM
Fusarium proliferatum [2]
  inhibition at 0.3 µM: 0%
Fusarium oxysporum [3]
  inhibition at 0.3 µM: 0%
DU-145
  GI50: 0.144 µM
  TGI: 0.292 µM
HCC 2998
  GI50: 0.255 µM
  TGI: 0.971 µM
Fusarium proliferatum [4]
  inhibition at 0.3 µM: 0%
Aspergillus fumigatus
  MFC: 20 µM (≈ 31.5 µg/mL)
  MIC: 10 µM (≈ 15.7 µg/mL)
Fusarium solani [5]
  inhibition at 3 µM: 32.9%
SNB-75
  GI50: 1.01 µM
  TGI: 2.19 µM
Leishmania donovani
  IC90: 34 mg/L (≈ 21.6 µM)
NCI-H322M
  GI50: 0.167 µM
  TGI: 0.304 µM
Fusarium solani [6]
  inhibition at 30 µM: 99.3%
Hs-578T
  GI50: 0.427 µM
  TGI: 2.13 µM
[7]
  MIC: 15.5 mg/L (≈ 9.85 µM)
Fusarium oxysporum [8]
  inhibition at 3 µM: 0%
Fusarium proliferatum [9]
  inhibition at 30 µM: 99%
A549
  GI50: 0.166 µM
Cryptococcus neoformans
  MFC: 10 µM (≈ 15.7 µg/mL)
  MIC: 5 µM (≈ 7.87 µg/mL)
Fusarium proliferatum [10]
  inhibition at 3 µM: 4.8%
HT-29
  GI50: 0.187 µM
Fusarium solani [11]
  inhibition at 0.3 µM: 0%
T47D
  GI50: 0.191 µM
  TGI: 0.394 µM
RPMI-8226
  GI50: 1.27 µM
  TGI: 2.76 µM
Fusarium oxysporum [12]
  inhibition at 0.3 µM: 0%
HCT-15
  GI50: 0.416 µM
  TGI: 1.36 µM
Fusarium oxysporum [13]
  inhibition at 30 µM: 98.8%
[14]
  inhibition at 16 µg/mL: 92%
Fusarium oxysporum [15]
  inhibition at 3 µM: 13.7%
Fusarium solani [16]
  inhibition at 30 µM: 99%
UACC-257
  GI50: 1.44 µM
  TGI: 2.82 µM
Fusarium proliferatum [17]
  inhibition at 3 µM: 0%
Candida albicans
  MFC: 20 µM (≈ 31.5 µg/mL)
  MIC: 10 µM (≈ 15.7 µg/mL)
[18]
  MBC: > 20 µM
  MIC: > 20 µM
ACHN
  GI50: 1.32 µM
  TGI: 2.37 µM
SK-OV-3
  GI50: 0.223 µM
  TGI: 0.485 µM
Fusarium solani [19]
  inhibition at 3 µM: 47%
Fusarium proliferatum [20]
  inhibition at 30 µM: 98.7%
COLO 205
  GI50: 0.243 µM
KM12
  GI50: 1.01 µM
  TGI: 2.19 µM
Fusarium solani [21]
  inhibition at 0.3 µM: 0%

## C/C=C1\NC(=O)[C@H](Cc2ccccc2)NC(=O)[C@@H](C(C)C)NC(=O)[C@@H]([C@@H](C)CC)NC(=O)[C@H](NC(=O)[C@H](NC(=O)[C@H](CCCNC(=O)c2cc3ccc(N(CC)CC)cc3oc2=O)NC(=O)[C@H]2CCCN2C(=O)[C@H](NC(=O)[C@@H](NC(=O)[C@@H](NC(=O)[C@H](NC(=O)CCCC(C)C)C(C)C)[C@@H](C)O)C(C)C)C(C)C)[C@@H](C)CC)[C@@H](C)OC(=O)[C@H](C(C)C)NC1=O
Fusarium oxysporum [1]
  inhibition at 30 µM: 0%
PC-3
  GI50: 3.7 µM
  TGI: 21.8 µM
Fusarium proliferatum [2]
  inhibition at 0.3 µM: 0%
Fusarium oxysporum [3]
  inhibition at 0.3 µM: 0%
DU-145
  GI50: 0.33 µM
  TGI: 1.83 µM
HCC 2998
  GI50: 2.27 µM
  TGI: 11.4 µM
Fusarium proliferatum [4]
  inhibition at 0.3 µM: 0%
Fusarium solani [5]
  inhibition at 3 µM: 0%
SNB-75
  GI50: 2.11 µM
  TGI: 6.87 µM
NCI-H322M
  GI50: 0.165 µM
  TGI: 0.49 µM
Fusarium solani [6]
  inhibition at 30 µM: 0%
Hs-578T
  GI50: 3.03 µM
  TGI: > 100 µM
Fusarium oxysporum [8]
  inhibition at 3 µM: 0%
Fusarium proliferatum [9]
  inhibition at 30 µM: 0%
A549
  GI50: 13.7 µM
  TGI: > 100 µM
Fusarium proliferatum [10]
  inhibition at 3 µM: 0%
HT-29
  GI50: 2.39 µM
  TGI: > 100 µM
Fusarium solani [11]
  inhibition at 0.3 µM: 0%
T47D
  GI50: 0.518 µM
  TGI: 2.83 µM
RPMI-8226
  GI50: 40.1 µM
  TGI: > 100 µM
Fusarium oxysporum [12]
  inhibition at 0.3 µM: 0%
HCT-15
  GI50: 0.964 µM
  TGI: 17.7 µM
Fusarium oxysporum [13]
  inhibition at 30 µM: 0%
[14]
  inhibition at 16 µg/mL: 46%
Fusarium oxysporum [15]
  inhibition at 3 µM: 0%
Fusarium solani [16]
  inhibition at 30 µM: 0%
UACC-257
  GI50: > 100 µM
  TGI: > 100 µM
Fusarium proliferatum [17]
  inhibition at 3 µM: 0%
ACHN
  GI50: 26.4 µM
  TGI: 69.8 µM
SK-OV-3
  GI50: 2.55 µM
  TGI: 20.2 µM
Fusarium solani [19]
  inhibition at 3 µM: 0%
Fusarium proliferatum [20]
  inhibition at 30 µM: 0%
COLO 205
  GI50: 4.52 µM
  TGI: > 100 µM
KM12
  GI50: 0.413 µM
  TGI: 3.07 µM
Fusarium solani [21]
  inhibition at 0.3 µM: 0%

## C/C=C1\NC(=O)[C@H](Cc2ccccc2)NC(=O)[C@@H](C(C)C)NC(=O)[C@@H]([C@@H](C)CC)NC(=O)[C@H](NC(=O)[C@H](NC(=O)[C@H](CCCNCc2ccncc2)NC(=O)[C@H]2CCCN2C(=O)[C@@H](NC(=O)[C@H](NC(=O)[C@H](NC(=O)[C@@H](NC(=O)CCCC(C)C)C(C)C)[C@H](C)O)C(C)C)C(C)C)[C@@H](C)CC)[C@@H](C)OC(=O)[C@H](C(C)C)NC1=O
Fusarium oxysporum [22]
  Activity: Active
Fusarium solani [23]
  Activity: Active
Fusarium proliferatum [24]
  Activity: Active
